The results in this text go back to ChEMBL document CHEMBL1944590, “Synthesis of 3-phenylsulfonylmethyl cyclohexylaminobenzamide-derived antagonists of CC chemokine receptor 2 (CCR2)” (Bioorg Med Chem Lett, 2012).

In data set [1] the target is T1, C-C chemokine receptor type 2 (Homo sapiens, UniProt P41597). Description: Displacement of [125I]MCP-1 from CCR2 in human PMBC.
Target sequence in this assay (P41597 whole entry): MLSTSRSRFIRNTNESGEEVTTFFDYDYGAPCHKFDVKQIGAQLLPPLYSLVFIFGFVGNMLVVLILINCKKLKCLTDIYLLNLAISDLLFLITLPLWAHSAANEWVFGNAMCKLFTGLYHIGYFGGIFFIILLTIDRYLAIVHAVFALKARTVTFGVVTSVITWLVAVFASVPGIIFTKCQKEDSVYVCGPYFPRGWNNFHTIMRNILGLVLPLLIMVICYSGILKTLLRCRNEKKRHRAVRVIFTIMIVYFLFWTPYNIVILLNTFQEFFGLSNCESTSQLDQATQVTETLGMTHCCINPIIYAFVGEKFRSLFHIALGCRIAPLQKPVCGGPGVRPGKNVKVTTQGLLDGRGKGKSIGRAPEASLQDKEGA
For data set [2], the target named is T1, C-C chemokine receptor type 2. Description: Displacement of [125I]MCP-1 from CCR2 in human PMBC up to 2400 nM. The method in brief:
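Competition binding against [¹²⁵I]MCP-1 using human peripheral blood mononuclear cells at room temperature. IC50 typically given as the mean of two determinations (± standard deviation).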
Target sequence in this assay (P41597 whole entry, looked up): as the sequence (P41597 whole entry) above
Background: Displacement assays read how much labelled ligand stays bound in the presence of the test substance.

Data set [3] is described as follows: Metabolic stability of the compound in human liver microsomes assessed as compound remaining at 0.5 uM aftet 10 mins. It is filed as ADME, Microsome. Conditions: read-out: Stability. The method in brief:
(§1)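 Test compound at 0.5 μM initial concentration incubated 10 min with human, rat or mouse liver microsomes. Stability expressed as percentage of parent compound remaining at the end of incubation.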
In general terms: Liver microsomes are a subcellular fraction often used to study metabolism.

Data set [4] can be described thus: Metabolic stability of the compound in rat liver microsomes assessed as compound remaining at 0.5 uM aftet 10 mins. It is filed as ADME, Microsome. Conditions: read-out: Stability. Put shortly:
as §1

Data set [5] is described as follows: Metabolic stability of the compound in mouse liver microsomes assessed as compound remaining at 0.5 uM aftet 10 mins. The settings on record: read-out: Stability. The data set is classed as ADME, Microsome. Put shortly:
as §1

Data set [6] addresses C-C chemokine receptor type 5 (Homo sapiens, UniProt P51681). Briefly: Displacement of [125I]MIP-1beta from CCR5.
The target in data set [7] is T1, C-C chemokine receptor type 2. Briefly: Displacement of [125I]MCP-1 from CCR2 in human THP1 cells. The data set is classed as cell-based, THP-1. Put shortly:
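Competition binding against [¹²⁵I]MCP-1 using THP-1 cells in place of peripheral blood mononuclear cells. IC50 typically given as the mean of two determinations.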
Target sequence in this assay (P41597 whole entry): as above

The species entered for another data set is Homo sapiens. Briefly: Selectivity ratio of IC50 for CCR5 to IC50 for human CCR2.

Structures are written as SMILES. Active and inactive are the calls of the source. The rule behind the calls is not given here.

The IC50 is the concentration at which inhibition is half-maximal.

Chain of C-C chemokine receptor type 5 (P51681 whole entry): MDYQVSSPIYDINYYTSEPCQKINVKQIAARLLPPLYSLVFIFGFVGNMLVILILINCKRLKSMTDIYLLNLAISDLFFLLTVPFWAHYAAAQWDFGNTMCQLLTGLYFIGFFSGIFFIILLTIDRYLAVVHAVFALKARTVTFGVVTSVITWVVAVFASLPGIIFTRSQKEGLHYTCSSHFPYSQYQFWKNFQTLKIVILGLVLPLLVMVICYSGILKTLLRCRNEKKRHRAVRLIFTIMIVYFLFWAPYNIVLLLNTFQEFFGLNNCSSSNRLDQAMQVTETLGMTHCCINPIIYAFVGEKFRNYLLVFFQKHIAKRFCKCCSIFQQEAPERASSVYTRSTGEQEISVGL

`CC(C)N(C)[C@@H]1CC[C@H](NC(=O)CNC(=O)c2cccc(C(F)(F)F)c2)C[C@@H]1CS(=O)(=O)c1ccccc1` yielded an IC50 in data set [1] of 79 nM.
On the same count and under the same terms, in the case of `CC(C)N[C@@H]1CC[C@H](NC(=O)CNC(=O)c2cccc(C(F)(F)F)c2)[C@H](CS(=O)(=O)c2ccccc2)C1` it was 5.2 nM; in that of `N[C@@H]1CC[C@H](NC(=O)CNC(=O)c2cccc(C(F)(F)F)c2)C[C@H]1CS(=O)(=O)c1ccccc1`, 3700 nM; in that of `CC(C)N[C@@H]1CC[C@H](NC(=O)CNC(=O)c2cccc(C(F)(F)F)c2)C[C@H]1CS(=O)(=O)c1ccccc1`, 310 nM.
For the compound `CC(C)N(C)[C@@H]1CC[C@H](NC(=O)CNC(=O)c2cccc(C(F)(F)F)c2)C[C@H]1CS(=O)(=O)c1ccccc1`, the IC50 in data set [1] came to 2900 nM. Against the preceding compound, the IC50 is about 9.4-fold higher.
With `N[C@H]1CC[C@@H](NC(=O)CNC(=O)c2cccc(C(F)(F)F)c2)CC1`, the IC50 in data set [1] amounted to 4100 nM. The IC50 values of the last two compounds are within 1.5-fold of each other.
The same measure, in the same setting: in the case of `CC(C)N[C@H]1CC[C@@H](NC(=O)CNC(=O)c2cccc(C(F)(F)F)c2)CC1` it was 570 nM.
On the same count and under the same terms, to `CC(C)N(C)[C@H]1CC[C@@H](NC(=O)CNC(=O)c2cccc(C(F)(F)F)c2)CC1` belongs 72 nM.
Take `CC(C)N(C)[C@H]1CC[C@@H](NC(=O)CNC(=O)c2cccc(C(F)(F)F)c2)C[C@H]1CS(=O)(=O)c1ccccc1`: the inhibition entry in data set [2] was “inactive”.
The compound `CN(C)[C@@H]1CC[C@H](NC(=O)CNC(=O)c2cccc(C(F)(F)F)c2)C[C@@H]1CS(=O)(=O)c1ccccc1` (racemic) showed an IC50 in data set [1] of 130 nM. In addition, the remaining at 10 min, 0.5 µM in data set [3] was 4.4%; in data set [4] it was 3.9%; in data set [5] it was 4.3%.
`CCCN(C)[C@@H]1CC[C@H](NC(=O)CNC(=O)c2cccc(C(F)(F)F)c2)C[C@@H]1CS(=O)(=O)c1ccccc1` (racemic) came in with an IC50 in data set [1] of 370 nM.
Regarding `O=C(CNC(=O)c1cccc(C(F)(F)F)c1)N[C@H]1CC[C@@H](N2CCCCC2)[C@@H](CS(=O)(=O)c2ccccc2)C1` (racemic), the IC50 in data set [1] amounted to 340 nM.
In data set [6], `N[C@@H]1CC[C@H](NC(=O)CNC(=O)c2cc(C(F)(F)F)ccc2NC(=O)N2CCC2)C[C@@H]1CS(=O)(=O)c1ccccc1` (racemic) had an IC50 of 7300 nM. Further, the remaining at 10 min, 0.5 µM came to 70% in data set [3], 71% in data set [4] and 87% in data set [5].
Take `CCN[C@@H]1CC[C@H](NC(=O)CNC(=O)c2cc(C(F)(F)F)ccc2NC(=O)N2CCC2)C[C@@H]1CS(=O)(=O)c1ccccc1` (racemic): the IC50 in data set [7] is 12 nM.
Take `CC(C)N[C@@H]1CC[C@H](NC(=O)CNC(=O)c2cc(C(F)(F)F)ccc2NC(=O)N2CCC2)C[C@@H]1CS(=O)(=O)c1ccccc1` (racemic): the results for the IC50 in data set [7] and in data set [6] were 6.6 nM and 810 nM, respectively. Moreover, the Ratio IC50 in the data set listed under Homo sapiens was more than 100.
On to `CC(C)N(C)[C@@H]1CC[C@H](NC(=O)CNC(=O)c2cc(C(F)(F)F)ccc2NC(=O)N2CCC2)C[C@@H]1CS(=O)(=O)c1ccccc1` (racemic), for which, in data set [7], the IC50 was determined as 34 nM. In other words, the double-digit nanomolar range.
Same read-out and setting: in the case of `CC(C)N(C)[C@@H]1CC[C@H](NC(=O)CNC(=O)c2cccc(C(F)(F)F)c2)C[C@@H]1CS(=O)(=O)c1ccccc1` (racemic) it was 89 nM.
In turn, `N[C@@H]1CC[C@H](NC(=O)CNC(=O)c2cccc(C(F)(F)F)c2)[C@H](CS(=O)(=O)c2ccccc2)C1` (racemic) gave an IC50 in data set [1] of 37 nM.
Consider `N[C@@H]1CC[C@H](NC(=O)CNC(=O)c2cccc(C(F)(F)F)c2)C[C@@H]1CS(=O)(=O)c1ccccc1` (racemic), for which the IC50 in data set [1] was determined as 59 nM. Besides, the remaining at 10 min, 0.5 µM in data set [3] turned out to be 100%; in data set [4] it was 57%; in data set [5], 96%.
On the same counts, the results for `CC(C)N[C@@H]1CC[C@H](NC(=O)CNC(=O)c2cccc(C(F)(F)F)c2)C[C@@H]1CS(=O)(=O)c1ccccc1` (racemic) are 12 nM, 4.4%, 0.9% and 9.6%.
The compound `CN[C@@H]1CC[C@H](NC(=O)CNC(=O)c2cccc(C(F)(F)F)c2)C[C@@H]1CS(=O)(=O)c1ccccc1` (racemic) gave an IC50 in data set [1] of 180 nM.
The compound `CCN[C@@H]1CC[C@H](NC(=O)CNC(=O)c2cccc(C(F)(F)F)c2)C[C@@H]1CS(=O)(=O)c1ccccc1` (racemic) returned an IC50 in data set [1] of 27 nM. Further, the remaining at 10 min, 0.5 µM in data set [3] turned out to be 24%; in data set [4] it was 23%; in data set [5], 25%.
On the same counts, the results for `CCCN[C@@H]1CC[C@H](NC(=O)CNC(=O)c2cccc(C(F)(F)F)c2)C[C@@H]1CS(=O)(=O)c1ccccc1` (racemic) are 54 nM, 11%, 8% and 28%.
`O=C(CNC(=O)c1cccc(C(F)(F)F)c1)N[C@H]1CC[C@@H](NC2CCC2)[C@@H](CS(=O)(=O)c2ccccc2)C1` (racemic): in data set [1], the IC50 is 34 nM.
